Measurements from PubChem BioAssay.
Results filed as inconclusive are left out.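 How the source made its calls, unless noted: active means cell viability at or below a set limit in both duplicate runs, the limit being the all-compound median minus 4 SD (cut at about 23% in these data, passing the limit was not always enough); inconclusive means no clear call, values can overlap the other calls; inactive means the rest.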

Legend:
[1] = S. cerevisiae growth inhibition in permissive medium (OD615), pilot counter-assay for S. cerevisiae lifespan shortening project, permissive growth control (AID 705;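 active means growth inhibition above 25% in both replicates, a cutoff set 3 SD above the mean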); details: OD615, 24 h, at 10 µM, stronger effect = higher value
In short: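 System: S. cerevisiae with engineered DeaD lifespan system. Medium: SC raffinose/galactose permissive medium. Doses: single compound dose of 10 µM, 0.25% DMSO final. Schedule: 24 h exposure, 30 °C. Measured by: OD615 turbidity read. Read-out: growth inhibition.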

[2] = S. cerevisiae growth inhibition in restrictive medium, OD615, pilot screen, restrictive growth control, yeast lifespan reduction project (AID 706;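 active means growth inhibition above a set limit, 3 SD over mean compound inhibition, in both replicates, cut at about 43% in these data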;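 further: modified DeaD lifespan yeast strain shifted to restrictive glucose medium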); details: OD615, 48 h, at 10 µM, stronger effect = higher value
In short: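 Assay system – genetically modified Saccharomyces cerevisiae, DeaD replicative lifespan assay strain · Medium – CSMM-D glucose medium · Doses – 10 µM compound, 0.25% DMSO · Times – 4 h pre-incubation, 48 h exposure at 30 °C · Signal – optical density at 615 nm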

[3] = doxorubicin toxicity protection in MRP-1 cells – H69AR cells, CellTiter-Glo, duplicate, MRP-1 activator project, pilot screen (AID 807;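 active means viability increase at or above a cutoff of the median across tested compounds plus 3 SD, cut at about 8.5% in these data, passing the limit was not always enough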;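 further: compound pretreatment 18-22 h then 72 h combined with doxorubicin; 0% = doxorubicin alone and 100% = vehicle without doxorubicin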); details: H69AR viability with doxorubicin, CellTiter-Glo luminescence; at 10 µM; stronger effect = higher value
[4] = viability of HCT116 without oncogenic beta-catenin – human colon tumor cells, pilot screen (AID 823); details: HCT116 beta-catenin knockout viability, CellTiter-Glo, 60 h; at 10 µM; stronger effect = lower value;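 further: 0% = wells killed by 20 µM Hyamine and 100% = untreated DMSO cell wells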
[5] = viability of PTEN-null HCT116 cells – cell-based, HCT116 clonal line, CellTiter-Glo, pilot screen (AID 824;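 active means viability at or below 27.92% in each of two runs, the all-compound median minus 4 SD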;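 further: 0% = 20 µM Hyamine control and 100% = vehicle cell control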); details: HCT116 PTEN-deleted viability, 60 h, at 10 µM, stronger effect = lower value
[6] = RAM pathway blockade in budding yeast – dse1pr::URA3 reporter, 5-FOA selection, pilot screen (AID 869;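 active means inhibition over a set limit, the all-compound mean plus 3 SD, in both replicate runs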;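 further: 0% = DMSO wells with no growth and 100% = 10 µM 1-NA-PP1 with full growth; RAM network block rescues cells from 5-FOA so hits raise OD615 growth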); details: S. cerevisiae dse1pr::URA3 5-FOA growth, OD615, 2 d; at 10 µM; stronger effect = higher value; strain carries analog-sensitive mutant Cbk1 kinase
[7] = RAM signaling pathway blockade in yeast – S. cerevisiae, Pdr1DBD-CYC8 efflux-inhibited sensitized strain, primary screen (AID 1298;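 active means RAM network inhibition above 8.4% in each of two replicates, 3 SD over the compound average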;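 further: 0% = DMSO untreated cells without growth and 100% = 10 µM 1-NA-PP1 full growth; higher means more yeast growth rescued from 5-FOA killing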); details: S. cerevisiae cbk1-as DSE1-URA3 strain, 5-FOA growth OD615, 2 d; at 50 µM; stronger effect = higher value

COc1ccc(-c2nnc(COc3ccc4ccccc4c3)o2)cc1OC
inactive: growth inhibition [1] -7.47% | growth inhibition [2] -22.7% | viability increase [3] -0.12% | viability [4] 99.7% | viability [5] 91.6% | inhibition [6] 1.22% | RAM network inhibition [7] 8.07%

CCN1CCN(C(=O)Cn2ncc3c2-c2ccccc2OC3)CC1
inactive: growth inhibition [1] 0.755% | growth inhibition [2] 0.8% | viability increase [3] -1.74% | viability [4] 106% | viability [5] 99.9% | inhibition [6] 1.14% | RAM network inhibition [7] 2.81%

Cc1cc(C)cc(N(CC(=O)Nc2c(C)n(C)n(-c3ccccc3)c2=O)S(C)(=O)=O)c1
inactive: growth inhibition [1] -11.3% | growth inhibition [2] -11.2% | viability increase [3] -1.95% | viability [4] 96.2% | viability [5] 93.2% | inhibition [6] 0.71% | RAM network inhibition [7] 2.45%

Cc1cccc(C2Nc3ccccc3C(=O)N2CCc2ccccc2)n1 (stereo unspecified)
inactive: growth inhibition [1] -10.1% | growth inhibition [2] -2.82% | viability increase [3] -2.91% | viability [4] 78.3% | viability [5] 73.5% | inhibition [6] 2.09% | RAM network inhibition [7] 7.42%

CCOC(=O)C(C)Sc1ncnc2nc[nH]c12 (stereo unspecified)
inactive: growth inhibition [1] -1.5% | growth inhibition [2] -25.9% | viability increase [3] -1.35% | viability [4] 98.8% | viability [5] 99.2% | inhibition [6] 1.11% | RAM network inhibition [7] 3.25%

COc1ccc(S(=O)(=O)NCC2CCC(C(=O)N3CCC4(CC3)OCCO4)CC2)cc1 (stereo unspecified)
inactive: growth inhibition [1] -5.13% | growth inhibition [2] -3.68% | viability increase [3] -1.38% | viability [4] 94.2% | viability [5] 90.6% | inhibition [6] 0.81% | RAM network inhibition [7] 2.29%

CC1(C)CC(=O)C=C(NC2CC(C)(C)NC(C)(C)C2)C1
inactive: growth inhibition [1] -11.6% | growth inhibition [2] -15.2% | viability increase [3] -0.93% | viability [4] 102% | viability [5] 98.8% | inhibition [6] 1.32% | RAM network inhibition [7] 3.08%

CCC(C)NC(=O)c1cnc2n(c1=O)CCS2 (stereo unspecified)
inactive: growth inhibition [1] 0.08% | growth inhibition [2] -1.8% | viability increase [3] 1.88% | viability [4] 103% | viability [5] 103% | inhibition [6] 1.18% | RAM network inhibition [7] 1.25%

O=C(CN(C1CCCCC1)S(=O)(=O)c1ccc(Cl)cc1)NCc1ccncc1
inactive: growth inhibition [1] -6.84% | growth inhibition [2] 3.38% | viability increase [3] -2.2% | viability [4] 79.8% | viability [5] 79.4% | inhibition [6] 1.56% | RAM network inhibition [7] 3.63%

CCCC(=O)Nc1nnc(-c2ccc(Cl)s2)o1
inactive: growth inhibition [1] -6.95% | growth inhibition [2] 2.92% | viability increase [3] -3.1% | viability [4] 95.6% | viability [5] 91.2% | inhibition [6] 1.61% | RAM network inhibition [7] 1.6%

CCOCCCNC(=O)c1cn(CC(C)C)c(=O)c2cc(OC)c(OC)cc12
inactive: growth inhibition [1] -22.4% | growth inhibition [2] -25.7% | viability increase [3] -2.7% | viability [4] 98.5% | viability [5] 97.9% | inhibition [6] 0.375% | RAM network inhibition [7] 4.93%

CCn1ncc(C2=NOC(C(=O)Nc3c(C)n(C)n(-c4ccccc4)c3=O)C2)c1C (stereo unspecified)
inactive: growth inhibition [1] -7.05% | growth inhibition [2] 5.18% | viability increase [3] 0.26% | viability [4] 96.1% | viability [5] 95.8% | inhibition [6] 0.855% | RAM network inhibition [7] 2.78%

CC1CCN(c2nc(-c3ccco3)c3c(c2C#N)CC(C)(C)OC3)CC1
inactive: growth inhibition [1] -15% | growth inhibition [2] -3.74% | viability increase [3] -6.85% | viability [4] 90.8% | viability [5] 89.6% | inhibition [6] 0.175% | RAM network inhibition [7] 0.92%

CCN1CCN(C(CNS(=O)(=O)c2ccc(OC)cc2)c2cccnc2)CC1 (stereo unspecified)
inactive: growth inhibition [1] -0.57% | growth inhibition [2] 8.5% | viability increase [3] -1.16% | viability [4] 105% | viability [5] 98.2% | inhibition [6] 3.57% | RAM network inhibition [7] 3.38%

Cc1ccc(C2/C(=C(/O)c3ccc(Cl)cc3)C(=O)C(=O)N2CC2CCCO2)o1 (stereo unspecified)
inactive: growth inhibition [1] -7.4% | growth inhibition [2] 12.5% | viability increase [3] -3.2% | viability [4] 95.1% | viability [5] 96.4% | inhibition [6] 0.77% | RAM network inhibition [7] -0.36%

Cc1ccc2oc(=O)c3cc(C(=O)NCc4ccco4)sc3c2c1
inactive: growth inhibition [1] -8.27% | growth inhibition [2] -8.27% | viability increase [3] -2.9% | viability [4] 102% | viability [5] 96.6% | inhibition [6] 3.86% | RAM network inhibition [7] 2.71%

CCOc1ccccc1NC(=O)CCS(=O)(=O)c1cccc2nonc12
inactive: growth inhibition [1] -15% | growth inhibition [2] -21.8% | viability increase [3] -4.44% | viability [4] 103% | viability [5] 96.3% | inhibition [6] 1.34% | RAM network inhibition [7] 5.48%

C=CCn1c(=N)c(C(=O)NCCCOC)cc2c(=O)n3cccc(C)c3nc21
inactive: growth inhibition [1] 2.23% | growth inhibition [2] 0.115% | viability increase [3] -2.3% | viability [4] 83.8% | viability [5] 88.5% | inhibition [6] 0.4% | RAM network inhibition [7] -0.47%
